According to ChEMBL document CHEMBL4689842, “EUbOPEN Chemogenomics Library wave 1” (2021):

System: Fibroblast
Experiment: Multiplex assay against human fibroblast
Type: toxicity, cell-based
How it was run: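 Compound was added to live cells that had been stained at seeding with Hoechst33342, BioTracker Green Microtubule Cytoskeleton Dye, MitoTracker Red and Annexin V Alexa Fluor 680, and imaging followed on a CQ1 microscope at 37°C and 5% CO2. CellPathfinder machine-learning gating divided cells into Hoechst high-intensity objects or normal cells, normal cells into healthy, pyknosed or fragmented nuclei, and pyknosed cells into mitotic or apoptotic. Tubulin, mitochondrial-mass and membrane-permeability phenotypes are per cents of healthy-nucleus cells.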

[1] = 12 h, 1 µM, compound concentration 1 uM, replicate 1
[2] = 12 h, 1 µM, compound concentration 1 uM, replicate 2
[3] = 12 h, 10 µM, compound concentration 10 uM, replicate 1
[4] = 12 h, 10 µM, compound concentration 10 uM, replicate 2
[5] = 24 h, 1 µM, compound concentration 1 uM, replicate 1
[6] = 24 h, 1 µM, compound concentration 1 uM, replicate 2
[7] = 24 h, 10 µM, compound concentration 10 uM, replicate 1
[8] = 24 h, 10 µM, compound concentration 10 uM, replicate 2
[9] = 48 h, 1 µM, compound concentration 1 uM, replicate 1
[10] = 48 h, 1 µM, compound concentration 1 uM, replicate 2
[11] = 48 h, 10 µM, compound concentration 10 uM, replicate 1
[12] = 48 h, 10 µM, compound concentration 10 uM, replicate 2

SMILES: Oc1cccc(-c2nc(N3CCOCC3)c3oc4ncccc4c3n2)c1 [PI-103]
- Population Apoptotic (%) [1]: 64%
- Population Fragmented Nuclei (%) [1]: 32%
- Population Healthy Nuclei (%) [1]: 39%
- Population Hoechst High Intensity Objects (%) [1]: 12%
- Population Membrane Permeable-Phenotype (%) [1]: 14%
- Population Mitochondria Different-Phenotype (%) [1]: 1%
- Population Mitotic Cells (%) [1]: 36%
- Population Normal (%) [1]: 87%
- Population Pyknosed Nuclei (%) [1]: 28%
- Population Tubulin-Different-Phenotype (%) [1]: 17%
- Total Cell Count [1]: 199
- Population Apoptotic (%) [2]: 47%
- Population Fragmented Nuclei (%) [2]: 10%
- Population Healthy Nuclei (%) [2]: 63%
- Population Hoechst High Intensity Objects (%) [2]: 5%
- Population Membrane Permeable-Phenotype (%) [2]: 2%
- Population Mitochondria Different-Phenotype (%) [2]: 7%
- Population Mitotic Cells (%) [2]: 52%
- Population Normal (%) [2]: 94%
- Population Pyknosed Nuclei (%) [2]: 26%
- Population Tubulin-Different-Phenotype (%) [2]: 0%
- Total Cell Count [2]: 73
- Population Apoptotic (%) [3]: 70%
- Population Fragmented Nuclei (%) [3]: 34%
- Population Healthy Nuclei (%) [3]: 34%
- Population Hoechst High Intensity Objects (%) [3]: 23%
- Population Membrane Permeable-Phenotype (%) [3]: 33%
- Population Mitochondria Different-Phenotype (%) [3]: 16%
- Population Mitotic Cells (%) [3]: 29%
- Population Normal (%) [3]: 76%
- Population Pyknosed Nuclei (%) [3]: 30%
- Population Tubulin-Different-Phenotype (%) [3]: 77%
- Total Cell Count [3]: 135
- Population Apoptotic (%) [4]: 36%
- Population Fragmented Nuclei (%) [4]: 18%
- Population Healthy Nuclei (%) [4]: 39%
- Population Hoechst High Intensity Objects (%) [4]: 5%
- Population Mitochondria Different-Phenotype (%) [4]: 59%
- Population Mitotic Cells (%) [4]: 63%
- Population Normal (%) [4]: 94%
- Population Pyknosed Nuclei (%) [4]: 41%
- Population Tubulin-Different-Phenotype (%) [4]: 83%
- Total Cell Count [4]: 69
- Population Apoptotic (%) [5]: 64%
- Population Fragmented Nuclei (%) [5]: 30%
- Population Healthy Nuclei (%) [5]: 46%
- Population Hoechst High Intensity Objects (%) [5]: 14%
- Population Membrane Permeable-Phenotype (%) [5]: 18%
- Population Mitochondria Different-Phenotype (%) [5]: 5%
- Population Mitotic Cells (%) [5]: 35%
- Population Normal (%) [5]: 85%
- Population Pyknosed Nuclei (%) [5]: 22%
- Population Tubulin-Different-Phenotype (%) [5]: 30%
- Total Cell Count [5]: 189
- Population Apoptotic (%) [6]: 75%
- Population Fragmented Nuclei (%) [6]: 14%
- Population Healthy Nuclei (%) [6]: 69%
- Population Hoechst High Intensity Objects (%) [6]: 6%
- Population Membrane Permeable-Phenotype (%) [6]: 3%
- Population Mitochondria Different-Phenotype (%) [6]: 3%
- Population Mitotic Cells (%) [6]: 25%
- Population Normal (%) [6]: 93%
- Population Pyknosed Nuclei (%) [6]: 16%
- Population Tubulin-Different-Phenotype (%) [6]: 1%
- Total Cell Count [6]: 73
- Population Apoptotic (%) [7]: 66%
- Population Fragmented Nuclei (%) [7]: 32%
- Population Healthy Nuclei (%) [7]: 32%
- Population Hoechst High Intensity Objects (%) [7]: 32%
- Population Membrane Permeable-Phenotype (%) [7]: 37%
- Population Mitochondria Different-Phenotype (%) [7]: 12%
- Population Mitotic Cells (%) [7]: 33%
- Population Normal (%) [7]: 67%
- Population Pyknosed Nuclei (%) [7]: 36%
- Population Tubulin-Different-Phenotype (%) [7]: 70%
- Total Cell Count [7]: 111
- Population Apoptotic (%) [8]: 50%
- Population Fragmented Nuclei (%) [8]: 28%
- Population Healthy Nuclei (%) [8]: 24%
- Population Hoechst High Intensity Objects (%) [8]: 4%
- Population Membrane Permeable-Phenotype (%) [8]: 44%
- Population Mitochondria Different-Phenotype (%) [8]: 75%
- Population Mitotic Cells (%) [8]: 49%
- Population Normal (%) [8]: 95%
- Population Pyknosed Nuclei (%) [8]: 47%
- Population Tubulin-Different-Phenotype (%) [8]: 89%
- Total Cell Count [8]: 80
- Population Apoptotic (%) [9]: 33%
- Population Fragmented Nuclei (%) [9]: 33%
- Population Healthy Nuclei (%) [9]: 53%
- Population Membrane Permeable-Phenotype (%) [9]: 20%
- Population Mitochondria Different-Phenotype (%) [9]: 5%
- Population Mitotic Cells (%) [9]: 66%
- Population Pyknosed Nuclei (%) [9]: 12%
- Population Tubulin-Different-Phenotype (%) [9]: 22%
- Total Cell Count [9]: 163
- Population Apoptotic (%) [10]: 60%
- Population Fragmented Nuclei (%) [10]: 32%
- Population Healthy Nuclei (%) [10]: 62%
- Population Hoechst High Intensity Objects (%) [10]: 14%
- Population Membrane Permeable-Phenotype (%) [10]: 34%
- Population Mitochondria Different-Phenotype (%) [10]: 8%
- Population Mitotic Cells (%) [10]: 40%
- Population Normal (%) [10]: 85%
- Population Pyknosed Nuclei (%) [10]: 4%
- Population Tubulin-Different-Phenotype (%) [10]: 47%
- Total Cell Count [10]: 129
- Population Apoptotic (%) [11]: 46%
- Population Fragmented Nuclei (%) [11]: 35%
- Population Healthy Nuclei (%) [11]: 43%
- Population Hoechst High Intensity Objects (%) [11]: 33%
- Population Membrane Permeable-Phenotype (%) [11]: 34%
- Population Mitochondria Different-Phenotype (%) [11]: 12%
- Population Mitotic Cells (%) [11]: 53%
- Population Normal (%) [11]: 66%
- Population Pyknosed Nuclei (%) [11]: 20%
- Population Tubulin-Different-Phenotype (%) [11]: 68%
- Total Cell Count [11]: 110
- Population Apoptotic (%) [12]: 78%
- Population Fragmented Nuclei (%) [12]: 36%
- Population Healthy Nuclei (%) [12]: 42%
- Population Hoechst High Intensity Objects (%) [12]: 40%
- Population Membrane Permeable-Phenotype (%) [12]: 20%
- Population Mitochondria Different-Phenotype (%) [12]: 24%
- Population Mitotic Cells (%) [12]: 21%
- Population Normal (%) [12]: 59%
- Population Tubulin-Different-Phenotype (%) [12]: 58%
- Total Cell Count [12]: 114
